Assay results from PubChem BioAssay.
Some of the results follow. The source made the active and inactive calls.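 How the source made its calls, unless noted: active means mean percent inhibition of duplicate wells above the buffer-only control mean plus 3 SD of those controls; inactive means the rest.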

Assays:
[1] = biological target: Potassium voltage-gated channel subfamily KQT member 1 (Homo sapiens) (UniProt P51787); assay: blockers of human KCNQ1 channel – cell-based, Tl flux, duplicate, confirmation (AID 588353;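 active means primary screen active, with duplicate mean exceeding buffer control mean plus 3 SD of buffer wells, cut at about 28% in these data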;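 further: 0% = buffer control ratio and 100% = XE991 inhibitor control ratio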); details: KCNQ1 cell line, FluxOR thallium flux fluorescence, at 10 µM, active compounds read high
Sequence of Potassium voltage-gated channel subfamily KQT member 1 (Homo sapiens) (P51787 whole entry, looked up): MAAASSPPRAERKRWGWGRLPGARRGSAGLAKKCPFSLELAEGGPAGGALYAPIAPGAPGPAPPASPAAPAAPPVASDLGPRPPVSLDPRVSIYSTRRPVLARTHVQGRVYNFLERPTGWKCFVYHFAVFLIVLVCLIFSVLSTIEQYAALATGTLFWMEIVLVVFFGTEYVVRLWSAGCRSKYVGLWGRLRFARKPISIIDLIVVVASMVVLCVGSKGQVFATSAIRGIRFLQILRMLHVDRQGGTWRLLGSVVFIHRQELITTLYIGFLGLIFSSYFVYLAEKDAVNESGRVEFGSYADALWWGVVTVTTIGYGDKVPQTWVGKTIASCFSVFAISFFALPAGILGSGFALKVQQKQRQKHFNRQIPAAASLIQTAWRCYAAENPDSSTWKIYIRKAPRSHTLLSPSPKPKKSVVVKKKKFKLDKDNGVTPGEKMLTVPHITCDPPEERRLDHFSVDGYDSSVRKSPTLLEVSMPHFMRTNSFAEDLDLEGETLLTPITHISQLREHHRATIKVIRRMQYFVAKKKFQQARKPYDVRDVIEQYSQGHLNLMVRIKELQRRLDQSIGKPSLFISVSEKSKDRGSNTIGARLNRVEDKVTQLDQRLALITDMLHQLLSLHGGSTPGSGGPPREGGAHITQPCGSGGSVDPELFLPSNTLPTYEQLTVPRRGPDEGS
In short: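 Read-out basis: Percent inhibition of fluorescence change ratio, scaled buffer to XE991 | Assay system: KCNQ1 CHO cells | Times: Compound exposure 20 min at room temperature | Repeats: Duplicate | Control set: Buffer and XE991 | Measured by: FluxOR thallium flux fluorescence, 10 s baseline plus 110 s | Reagent: Thallium-potassium depolarizing stimulus buffer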

[2] = nonspecific activity in CHO-K1 cells without KCNQ1 – parental CHO cells, Tl flux, counter-screen for KCNQ1 inhibitor project (AID 588366;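 active means mean of duplicate thallium-flux fluorescence ratios in parental host cells more than 5 SD below the buffer control mean, cut at about 0.38 in these data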;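 further: ratio is peak minus minimum fluorescence divided by baseline fluorescence; actives read low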); details: parental CHO-K1, FluxOR thallium flux fluorescence ratio; at 10 µM; active compounds read low; zero means no signal rise above baseline
In short: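 Assay system: untransfected parental CHO-K1 cells / Also added: depolarizing K2SO4 plus Tl2SO4 stimulus, each 12.5 mM in 5x stock / Timing: FluxOR dye loading 90 min, compound exposure 20 min, room temperature / Technique: real-time thallium-sensitive FluxOR dye fluorescence reading / Read-out: baseline-normalized fluorescence amplitude ratio, averaged over duplicates / Replicates: duplicates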

[3] = biological target: Potassium voltage-gated channel subfamily KQT member 2 (Rattus norvegicus) (UniProt O88943); assay: block of rat KCNQ2 potassium channel – cell-based, selectivity assay for KCNQ1 inhibitor project (AID 651746;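 active means mean percent inhibition of the KCNQ2 thallium signal more than 5 SD above the buffer-only control wells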;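 on inhibition: 0% = buffer control wells and 100% = XE-991 inhibitor control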); details: KCNQ2 cells, FluxOR thallium flux fluorescence, at 10 µM; active compounds read high
Sequence of Potassium voltage-gated channel subfamily KQT member 2 (Rattus norvegicus) (O88943 whole entry, looked up): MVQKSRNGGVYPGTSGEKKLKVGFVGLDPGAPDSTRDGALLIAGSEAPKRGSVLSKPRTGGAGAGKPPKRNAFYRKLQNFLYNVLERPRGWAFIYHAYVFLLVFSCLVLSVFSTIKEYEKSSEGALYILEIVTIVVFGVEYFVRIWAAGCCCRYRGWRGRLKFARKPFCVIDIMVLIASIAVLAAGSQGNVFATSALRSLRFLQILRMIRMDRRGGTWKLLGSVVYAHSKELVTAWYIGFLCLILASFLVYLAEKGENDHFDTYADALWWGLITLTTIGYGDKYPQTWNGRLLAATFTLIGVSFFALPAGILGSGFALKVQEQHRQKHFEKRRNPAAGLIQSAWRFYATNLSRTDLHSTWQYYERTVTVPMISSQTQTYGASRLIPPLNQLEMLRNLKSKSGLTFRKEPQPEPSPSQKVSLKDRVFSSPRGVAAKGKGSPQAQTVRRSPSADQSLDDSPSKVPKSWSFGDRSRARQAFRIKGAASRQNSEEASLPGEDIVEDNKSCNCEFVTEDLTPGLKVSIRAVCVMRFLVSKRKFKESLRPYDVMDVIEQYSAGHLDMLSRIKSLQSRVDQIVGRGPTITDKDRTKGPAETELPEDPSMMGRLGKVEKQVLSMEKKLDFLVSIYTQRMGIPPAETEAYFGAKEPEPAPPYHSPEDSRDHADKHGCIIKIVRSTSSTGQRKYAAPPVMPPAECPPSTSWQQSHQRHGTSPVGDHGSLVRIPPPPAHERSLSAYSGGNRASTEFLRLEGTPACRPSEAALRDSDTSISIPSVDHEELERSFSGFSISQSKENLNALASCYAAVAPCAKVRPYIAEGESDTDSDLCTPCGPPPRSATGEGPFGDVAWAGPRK

[4] = biological target: Potassium voltage-gated channel subfamily E member 1 (Homo sapiens) + Potassium voltage-gated channel subfamily KQT member 1 (Homo sapiens) (UniProt P15382+P51787); assay: block of human IKs channel complex – CHO-K1 cells, thallium flux, FluxOR, selectivity assay for KCNQ1 inhibitor project (AID 652147); details: KCNQ1/KCNE1 cells, FluxOR thallium flux fluorescence, at 10 µM; active compounds read high;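 on inhibition: 0% = buffer only wells and 100% = XE-991 inhibitor control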
Sequence of Potassium voltage-gated channel subfamily E member 1 (Homo sapiens) + Potassium voltage-gated channel subfamily KQT member 1 (Homo sapiens) (P51787 whole entry, looked up): as the sequence (P51787 whole entry, looked up) above
In short: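 test system = KCNQ1/KCNE1 cells | schedule = 20 min compound pre-incubation at room temperature | detection = FluxOR thallium influx fluorescence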

SMILES	inhibition [1]	fluorescence ratio (Tl flux) [2]	inhibition [3]	inhibition [4]	outcome [3]	outcome [4]
N#Cc1c(/N=C/N2CCCC2)oc(-c2ccccc2)c1-c1ccccc1	70% (active)	0.445 (inactive)	74.3% (active)	79% (active)	–	–
Cc1ccc(N2CCN(S(=O)(=O)c3ccc(F)cc3)CC2)c(C)c1	79% (active)	0.406 (inactive)	94% (active)	69.5% (active)	–	–
COc1ccc(C(=O)NC2CCCc3c2cnn3-c2cccc(C)c2C)c(OC)n1 (stereo not drawn)	132% (active)	0.296 (active)	127% (active)	184% (active)	–	–
COc1ccc(S(=O)(=O)/N=C2\C=C(NS(=O)(=O)c3ccccc3)C(=O)c3ccccc32)cc1	31.5% (active)	0.44 (inactive)	–	–	inactive	inactive
O=C(NCC(F)(F)F)Nc1nnc(C(F)(F)F)s1	26% (active)	0.557 (inactive)	–	–	inactive	inactive
COc1ccc(Nc2ncnc3sc(-c4ccccc4)cc23)c(OC)c1	82.5% (active)	0.403 (inactive)	112% (active)	146% (active)	–	–
O=C(Nc1ccc(F)cc1)c1cccnc1N1CCOCC1	44% (active)	0.517 (inactive)	–	53.5% (active)	inactive	–
Cc1c(C(=O)OC(C)C)sc(NC(=O)c2cccnc2)c1C#N	74% (active)	0.489 (inactive)	78% (active)	48.5% (active)	–	–
Cc1nnc(SC(C(=O)Nc2cc(Cl)cc(Cl)c2)c2ccccc2)[nH]c1=O (stereo not drawn)	43% (active)	0.471 (inactive)	–	–	–	inactive
O=C1CCCN1CCCNC(=S)Nc1ccc(F)c(Cl)c1	51% (active)	0.445 (inactive)	72.7% (active)	58.5% (active)	–	–
O=C(NC(=S)Nc1ccccc1C(=O)O)c1ccc(-c2ccc(Br)cc2)o1	56% (active)	0.46 (inactive)	–	78% (active)	inactive	–
COc1ccc(-c2cc(C(F)(F)F)nc(S(C)(=O)=O)n2)cc1OC	27% (active)	0.445 (inactive)	–	77.5% (active)	inactive	–
CC(=O)N1CCCc2cc(S(=O)(=O)N3CCCC(C(=O)N4CCN(c5cccc(Cl)c5)CC4)C3)ccc21 (stereo not drawn)	126% (active)	0.436 (inactive)	134% (active)	140% (active)	–	–
COC(=O)c1cc(NC(=O)c2cc(C(C)(C)C)nn2Cc2cccc(C)c2)ccc1N1CCOCC1	77% (active)	0.333 (active)	80.3% (active)	154% (active)	–	–
CN(c1cccc(NC(=O)Nc2ccc(Cl)cc2)c1)S(C)(=O)=O	59.5% (active)	0.545 (inactive)	–	42.5% (active)	inactive	–
O=C(Nc1ccc(Cl)cc1)Nc1ccc(Oc2cccnc2)nc1	56% (active)	0.487 (inactive)	–	–	–	inactive
CC1CCC2(CC1)NC(=O)N(CC(=O)c1cccn1C)C2=O (stereo not drawn)	31% (active)	0.503 (inactive)	–	–	inactive	inactive
Cc1oc2c(F)c(F)c(F)c(F)c2c1S(=O)(=O)Nc1cccc(C(F)(F)F)c1	0% [the number is a placeholder, only the call stands] (inactive)	0.531 (inactive)	–	–	inactive	inactive
CNC(=O)c1ccsc1NC(=O)c1ccc(S(=O)(=O)N2CCc3ccccc32)cc1	97% (active)	0.446 (inactive)	115% (active)	170% (active)	–	–
Cc1nn(C)cc1N1C(=O)c2cccc3c(N)ccc(c23)C1=O	–	0.006 (active)	–	–	inactive	inactive
Cc1ccc(-c2noc(CC(c3ccccc3)c3ccccc3)n2)cc1	65.5% (active)	0.45 (inactive)	77% (active)	116% (active)	–	–
Fc1cc(Br)ccc1NC(=S)Nc1cccnc1	33% (active)	0.539 (inactive)	–	–	inactive	inactive
Cc1cccc(-n2cc(CN3CCN(C(=O)c4ncn[nH]4)CC3)c(-c3cccc(F)c3)n2)c1	45.5% (active)	0.435 (inactive)	–	–	inactive	inactive
CCOC(=O)c1c(NC(=O)C(C)Sc2c[nH]c3ccccc23)sc2c1CCC2 (stereo not drawn)	124% (active)	0.415 (inactive)	105% (active)	155% (active)	–	–
COc1cc(NC(=O)c2ccccc2NS(=O)(=O)c2ccc(Cl)s2)cc(OC)c1	102% (active)	0.419 (inactive)	–	–	inactive	inactive
Cc1ccc(S(=O)(=O)Nc2ccc3ncccc3c2)cc1	76.5% (active)	0.499 (inactive)	–	–	inactive	inactive
CCc1cc(C(c2ccccc2OC)N2CCOCC2)c(NC(=O)c2ccccc2)s1 (stereo not drawn)	102% (active)	0.335 (active)	–	132% (active)	–	–
Cc1cccc(CSc2ccc(-c3cccs3)nn2)c1	78% (active)	0.42 (inactive)	114% (active)	112% (active)	–	–
